In ChEMBL document CHEMBL4014309, “Development of an Acrylate Derivative Targeting the NLRP3 Inflammasome for the Treatment of Inflammatory Bowel Disease” (J Med Chem, 2017):
Calls of active or inactive are those of the source. The calls are words filed in the database; no cut-off is given here.

What was measured:
Rattus norvegicus [1] = test: (§1) Antiinflammatory activity in DNBS-induced Sprague-Dawley rat colitis model assessed as body weight recovery at 1 mg/kg/day, ig administered as methylcellulose suspension for 6 days simulatneously with 6 days of DNBS-challenge measured daily during compound dosing; assay type: functional, organism-based
Method in brief: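 Colitis was induced with intrarectal DNBS (15 mg in 0.25 mL 50% ethanol). Intragastric treatment ran 6 days from the day of induction: 1 mg/kg/day in 1% methylcellulose, or 12.5–50 mg/kg/day in olive oil. Body weight change (g) was recorded at the end of treatment, mean ± SEM, n = 10.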

Rattus norvegicus [2] = test: Anti-inflammatory activity in DNBS-induced Sprague-Dawley rat colitis model assessed as reduction in DNBS-induced increase in MPO levels in colon at 1 mg/kg/day, ig for 6 days simulatneously with 6 days of DNBS-challenge by ELISA; assay type: functional, organism-based
Method in brief: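 DNBS colitis (15 mg intrarectal in 50% ethanol) was treated by the intragastric route for 6 days from induction (1 mg/kg/day in 1% methylcellulose, or 12.5–50 mg/kg/day in olive oil). Colonic samples (30 mg) were taken adjacent and distal to the necrotic area, homogenized, and assayed for MPO by ELISA. Results are ng MPO per mg tissue, mean ± SEM, n = 10.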

[3] = target: NACHT, LRR and PYD domains-containing protein 3 (Mus musculus) (UniProt Q8R4B8); test: Inhibition of NLRP3 inflammasome in LPS-primed C57BL/6 mouse bone marrow derived macrophages assessed as reduction in nigericin-induced IL-1beta production at 10 to 250 nM preincubated for 1 hr followed by stimulation with nigericin measured after 30 mins by ELISA
Method in brief: (§2)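 Bone marrow macrophages from C57BL/6 mice, differentiated with 20% L-cell medium, primed with LPS (1 µg/mL, 3 h). Test agent or vehicle was added for 1 h, then ATP (5 mM, 30 min) or nigericin (10 µM, 30 min). IL-1β in the medium was measured by ELISA. LDH in the medium was measured colorimetrically as % of total cellular LDH.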

Rattus norvegicus [4] = test: Toxicity in Sprague-Dawley rat assessed as body weight loss at 1 mg/kg/day, ig; assay type: organism-based; conditions: in vivo, po
Method in brief: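 Rats received intrarectal DNBS (15 mg in 0.25 mL 50% ethanol) or none. Dosing was intragastric for 6 days from induction: compound 12.5–50 mg/kg/day in 0.2 mL olive oil, or dexamethasone 1 mg/kg/day in 0.2 mL 1% methylcellulose. Body weight change was recorded at end; n = 10, mean ± SEM.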

[5] = target: NACHT, LRR and PYD domains-containing protein 3 (Mus musculus) (UniProt Q8R4B8); test: Inhibition of NLRP3 inflammasome in LPS-primed C57BL/6 mouse bone marrow derived macrophages assessed as reduction in ATP-induced pyroptosis at 100 to 250 nM preincubated for 1 hr followed by stimulation with ATP measured after 30 mins by LDH release assay; method in brief: as §2
[6] = target: NACHT, LRR and PYD domains-containing protein 3 (Mus musculus) (UniProt Q8R4B8); test: Inhibition of NLRP3 inflammasome in LPS-primed C57BL/6 mouse bone marrow derived macrophages assessed as reduction in ATP-induced IL-1beta production at 10 to 250 nM preincubated for 1 hr followed by stimulation with ATP measured after 30 mins by ELISA
Method in brief: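 C57BL/6 bone marrow macrophages, differentiated with 20% L-cell medium, were primed with LPS (1 µg/mL, 3 h). They were then exposed to compound or vehicle for 1 h and stimulated with ATP (5 mM, 30 min). IL-1β released into the medium was measured by ELISA.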

Rattus norvegicus [7] = test: as §1, with “reduction in DNBS-induced spleen” for “body”, “increase by measuring increase in spleen weight” for “recovery”, “dosing (reference value: 39.3%)” for “dosing”; assay type: functional; parameters: scale not given: the % may be the effect or the level left
Method in brief: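 Spleen weight was used as an index of systemic inflammation. Rats had intrarectal DNBS (15 mg/0.25 mL 50% ethanol) and 6 days of intragastric dosing: 1 mg/kg/day in 1% methylcellulose, or 12.5–50 mg/kg/day in 0.2 mL olive oil. The spleen was weighed at sacrifice and expressed as percent increase versus control, n = 10.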

Rattus norvegicus [8] = test: Anti-inflammatory activity in DNBS-induced Sprague-Dawley rat colitis model assessed as DNBS-induced TNFalpha levels in colon at 1 mg/kg/day, ig for 6 days simulatneously with 6 days of DNBS-challenge by ELISA (reference value: 5.9 +/- 0.6 pg/mg); assay type: functional
Rattus norvegicus [9] = test: Antiinflammatory activity in DNBS-induced Sprague-Dawley rat colitis model assessed as DNBS-induced macroscopic damage score at 1 mg/kg/day, ig for 6 days simulatneously with 6 days of DNBS-challenge (reference value: 8.6 +/- 0.6); assay type: functional
Method in brief: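 After intrarectal DNBS (15 mg/0.25 mL 50% ethanol), dosing was intragastric for 6 days (0.2 mL olive oil; 1 mg/kg/day dose in 1% methylcellulose). The whole excised colon was scored for macroscopic damage on a 0–6 point scale by two blinded observers. Values are mean ± SEM, n = 10.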

Rattus norvegicus [10] = test: Anti-inflammatory activity in DNBS-induced Sprague-Dawley rat colitis model assessed as DNBS-induced IL-1beta levels in colon at 1 mg/kg/day, ig for 6 days simulatneously with 6 days of DNBS-challenge by ELISA (reference value: 22.3 +/- 2.9 ng/mg); assay type: functional
[11] = target: NACHT, LRR and PYD domains-containing protein 3 (Mus musculus) (UniProt Q8R4B8); test: Inhibition of NLRP3 inflammasome in LPS-primed C57BL/6 mouse bone marrow derived macrophages assessed as reduction in nigericin-induced pyroptosis at 100 to 250 nM preincubated for 1 hr followed by […] measured after 30 mins by LDH release assay; method in brief: as §2

Sequence of NACHT, LRR and PYD domains-containing protein 3 (Mus musculus) (Q8R4B8 whole entry, the tested form may be a part): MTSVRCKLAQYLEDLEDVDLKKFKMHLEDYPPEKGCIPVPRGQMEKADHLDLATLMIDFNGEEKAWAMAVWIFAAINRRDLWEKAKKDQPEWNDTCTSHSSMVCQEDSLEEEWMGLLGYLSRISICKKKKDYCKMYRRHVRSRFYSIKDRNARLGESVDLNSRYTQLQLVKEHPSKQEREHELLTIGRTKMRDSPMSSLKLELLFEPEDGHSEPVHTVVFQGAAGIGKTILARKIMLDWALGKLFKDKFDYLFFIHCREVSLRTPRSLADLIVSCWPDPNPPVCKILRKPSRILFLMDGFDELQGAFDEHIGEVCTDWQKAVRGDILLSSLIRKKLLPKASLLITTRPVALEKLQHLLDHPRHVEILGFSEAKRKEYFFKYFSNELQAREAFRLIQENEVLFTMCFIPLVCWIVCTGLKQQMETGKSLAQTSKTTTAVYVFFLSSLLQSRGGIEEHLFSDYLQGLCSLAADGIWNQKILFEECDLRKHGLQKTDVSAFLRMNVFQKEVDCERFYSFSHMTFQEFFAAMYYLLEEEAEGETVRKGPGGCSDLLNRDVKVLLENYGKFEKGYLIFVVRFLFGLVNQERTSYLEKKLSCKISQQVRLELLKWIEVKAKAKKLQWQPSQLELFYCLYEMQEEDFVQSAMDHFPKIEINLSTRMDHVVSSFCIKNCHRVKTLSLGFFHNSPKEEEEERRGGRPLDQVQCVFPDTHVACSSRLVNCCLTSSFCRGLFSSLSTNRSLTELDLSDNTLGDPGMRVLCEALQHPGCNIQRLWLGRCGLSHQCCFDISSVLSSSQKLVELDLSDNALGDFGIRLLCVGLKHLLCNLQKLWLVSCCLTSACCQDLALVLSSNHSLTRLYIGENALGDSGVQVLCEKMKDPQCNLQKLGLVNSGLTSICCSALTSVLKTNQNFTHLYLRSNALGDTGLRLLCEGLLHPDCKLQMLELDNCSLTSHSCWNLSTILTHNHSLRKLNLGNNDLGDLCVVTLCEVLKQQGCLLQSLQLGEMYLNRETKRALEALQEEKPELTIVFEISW

inhibition [3]: inactive
inhibition [5]: Active
inhibition [6]: inactive
inhibition [11]: Active
Structure (SMILES): C[C@@H]1C[C@H]2[C@@H]3CCC4=CC(=O)C=C[C@]4(C)[C@@]3(F)[C@@H](O)C[C@]2(C)[C@@]1(O)C(=O)CO [DEXAMETHASONE]
Activity (Rattus norvegicus [1]): inactive
Activity (Rattus norvegicus [2]): Active
Activity (Rattus norvegicus [4]): Toxic
Activity (Rattus norvegicus [7]): 1.6%
Activity (Rattus norvegicus [8]): 2.2 pg/mg
Activity_index (Rattus norvegicus [9]): 2
Activity (Rattus norvegicus [10]): 6.7 ng/mg
